Assay results taken from publication PMC7923394 (Nature chemical biology, 2020).
Blank lines part the entries; values can stand above or below the substance they belong to. Where no end group is shown, it is not given here. The star is where a group is joined. αGalNAc = CC(=O)N[C@@H]1[C@@H](O)[C@@H](O)[C@@H](CO)O[C@@H]1*

Key:
Assay in all cases: Enzyme kinetics, UDP-[3H]-GalNAc transfer to
Type in all cases: biochemical
human GalNAc-T12 = settings: peptide as acceptor substrate; Supplementary Fig. 16a
How it was run: (§1)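 Radiochemical transfer assay with 0.02–0.03 µM purified enzyme, 0.02–0.7 mM acceptor and 0.2 mM UDP-[3H]-GalNAc in 100 mM sodium cacodylate pH 6.5, 1 mM β-mercaptoethanol and 10 mM MnCl2 at 37 °C. T6 and T12 were HEK293F-expressed and His-Trap purified. Reactions were EDTA-quenched and product separated by Sephadex G10. Initial rates (<30% donor used) were normalised to a fresh-enzyme reference glycopeptide. Runs used 5–7 concentrations, 2–5 repeats, and Michaelis–Menten (± substrate-inhibition) fits.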

human GalNAc-T4 = settings: peptide as acceptor substrate; Supplementary Fig. 16a
human GalNAc-T6 = target: T1, human GalNAc-T6 (Homo sapiens, UniProt Q8NCL4); settings: peptide as acceptor substrate
T1 sequence (Q8NCL4 1-622): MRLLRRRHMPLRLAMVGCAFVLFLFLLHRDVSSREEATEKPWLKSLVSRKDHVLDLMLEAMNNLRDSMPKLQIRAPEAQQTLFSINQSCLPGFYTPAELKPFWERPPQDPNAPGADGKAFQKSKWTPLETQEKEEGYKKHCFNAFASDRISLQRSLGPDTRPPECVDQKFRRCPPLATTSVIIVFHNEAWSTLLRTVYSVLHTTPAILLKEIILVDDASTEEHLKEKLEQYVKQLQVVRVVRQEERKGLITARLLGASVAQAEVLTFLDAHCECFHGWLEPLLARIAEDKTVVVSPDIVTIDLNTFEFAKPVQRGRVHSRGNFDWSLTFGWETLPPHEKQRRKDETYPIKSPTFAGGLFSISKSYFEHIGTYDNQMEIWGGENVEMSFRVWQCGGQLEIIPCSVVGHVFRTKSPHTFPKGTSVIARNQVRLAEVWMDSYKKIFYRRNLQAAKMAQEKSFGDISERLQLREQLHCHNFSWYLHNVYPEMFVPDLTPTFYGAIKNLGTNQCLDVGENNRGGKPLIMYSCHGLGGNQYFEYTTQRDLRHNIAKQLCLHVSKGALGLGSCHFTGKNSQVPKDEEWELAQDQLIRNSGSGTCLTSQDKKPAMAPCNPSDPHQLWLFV
How it was run: as §1

human GalNAc-T3 = target: T2, human GalNAc-T3 (Homo sapiens, UniProt Q14435); settings: naked peptides as acceptor substrates
T2 sequence (Q14435 92-633): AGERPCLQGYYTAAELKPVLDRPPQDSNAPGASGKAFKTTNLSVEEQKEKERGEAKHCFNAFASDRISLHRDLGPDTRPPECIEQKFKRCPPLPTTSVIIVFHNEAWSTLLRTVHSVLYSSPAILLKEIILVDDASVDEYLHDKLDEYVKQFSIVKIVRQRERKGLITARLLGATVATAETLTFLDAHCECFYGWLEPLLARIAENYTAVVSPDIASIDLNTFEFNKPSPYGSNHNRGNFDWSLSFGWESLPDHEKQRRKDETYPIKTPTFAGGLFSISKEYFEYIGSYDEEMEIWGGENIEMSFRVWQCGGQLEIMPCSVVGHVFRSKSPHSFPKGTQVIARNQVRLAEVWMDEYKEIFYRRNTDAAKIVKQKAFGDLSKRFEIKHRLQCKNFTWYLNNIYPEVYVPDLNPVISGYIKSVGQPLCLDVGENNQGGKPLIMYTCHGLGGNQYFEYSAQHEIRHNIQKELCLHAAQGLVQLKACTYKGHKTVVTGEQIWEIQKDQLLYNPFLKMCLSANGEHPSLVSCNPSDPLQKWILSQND
How it was run: as §1

activity of GalNAc-T12 against the peptide (human GalNAc-T12): very low
activity of GalNAc-T4 against the peptide (human GalNAc-T4): very low
Substance: FGF23b: shorter FGF23 model peptide substrate (A171–T178)

Substance: FGF23c: FGF23 model glycopeptide substrate (T*171–T178, T* = Thr-O-GalNAc) (T(αGalNAc)PIPRRHT-NH2; UniProt Q9GZV9 171-178, looked up, fragment)
Km of GalNAc-T6 compared to GalNAc-T3 (human GalNAc-T6): slightly better Km
Kcat of GalNAc-T6 relative to that of GalNAc-T3 (human GalNAc-T6; Supplementary Fig. 16b): ~ 3.5 fold

activity among the OP1 to OP10 peptide series (human GalNAc-T3): the most active of the series
Substance: GAYAVTPGPAG [OP1]
